The target of one data set is Albumin (Homo sapiens, UniProt P02768). In words: Binding affinity to 4.5 % human serum albumin.
Data set [1] in a line: Clearance in mouse at 75 mg/kg, po bid. It is filed as ADME, organism-based. On the set-up: dose 75 mg/kg, route oral. The following applies: in vivo.
A short description of data set [2]: Binding affinity to chimpanzee P2Y14 receptor. Further details: species or system Pan troglodytes.
Data set [3] can be described thus: Binding affinity to chimpanzee P2Y14 receptor in presence of 2% human serum albumin. Further details: species or system Pan troglodytes.
The nature of data set [4]: Oral bioavailability in mouse at 75 mg/kg bid. Format: ADME, organism-based. The following applies: in vivo.
The nature of data set [5]: Half life in mouse at 75 mg/kg, po bid. Further details: dose 75 mg/kg, route oral. Format: ADME, organism-based. The following applies: in vivo.
The nature of data set [6]: Metabolic stability in whole blood after 1 hr.
A short description of data set [7]: Oral bioavailability in mouse at 50 mg/kg. It is filed as ADME, organism-based. The conditions noted are these: in vivo. Summed up: (§1)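 Mice dosed orally at 50 mg/kg in 0.25% methocel. Plasma levels of the parent zwitterion were measured for both the parent and the ester prodrugs, giving AUC, 24 h concentration and clearance. For prodrugs, bioavailability is expressed as virtual F, based on parent-drug exposure.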

The test system of the next data set is Mus musculus. Nature of the data set: (§2) AUC in mouse at 50 mg/kg, po after 24 hrs. The following applies: in vivo, 24 h. On the set-up: time < 24 hr, dose 50 mg/kg, route oral. It is filed as ADME, organism-based, Plasma. Summed up:
as §1

The nature of data set [8]: Plasma concentration in mouse at 50 mg/kg, po after 24 hrs. It is filed as ADME, organism-based. Further details: dose 50 mg/kg, route oral. Summed up:
as §1

Data set [9] in a line: as §2. Format: ADME, organism-based, Plasma. Further details: time < 24 hr, dose 50 mg/kg, route oral. The following applies: plasma. Summed up:
as §1

The CL/F is the apparent clearance, not corrected for the fraction that reaches the circulation. The Ki is a dissociation constant, usually derived from enzyme kinetics or from competition with a known ligand. What is called bioavailability is the share of a dose that reaches the circulation, judged against a reference dose that is usually intravenous. Lower therefore signals poor availability. The half-life is the time in which the quantity being followed falls by half. The low end stands for rapid decline, the high end for slow decline. By AUC is commonly meant the area under the concentration-time curve, a measure of exposure. Read a high AUC as high exposure.

Albumin, sequence (P02768 whole entry): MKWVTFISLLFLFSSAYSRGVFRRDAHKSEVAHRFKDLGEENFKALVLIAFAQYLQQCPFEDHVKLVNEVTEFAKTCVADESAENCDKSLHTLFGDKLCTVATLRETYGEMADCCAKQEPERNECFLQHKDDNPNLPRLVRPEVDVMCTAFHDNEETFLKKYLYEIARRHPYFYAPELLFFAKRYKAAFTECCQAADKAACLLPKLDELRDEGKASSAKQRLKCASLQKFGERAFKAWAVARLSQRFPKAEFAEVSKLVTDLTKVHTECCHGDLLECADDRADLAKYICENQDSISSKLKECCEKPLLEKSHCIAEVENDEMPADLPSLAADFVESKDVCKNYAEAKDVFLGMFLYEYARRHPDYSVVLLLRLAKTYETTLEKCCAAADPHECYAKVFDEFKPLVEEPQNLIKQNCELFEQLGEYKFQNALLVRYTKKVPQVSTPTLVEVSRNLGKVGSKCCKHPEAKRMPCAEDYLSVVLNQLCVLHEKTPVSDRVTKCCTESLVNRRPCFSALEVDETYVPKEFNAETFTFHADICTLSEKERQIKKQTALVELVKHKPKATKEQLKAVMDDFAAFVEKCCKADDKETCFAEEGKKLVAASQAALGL

For `O=C(O)c1cc(-c2ccc([C@@H](O)C(F)F)cc2)c2ccc(-c3ccc(C(F)(F)F)cc3)cc2c1`, the Activity on Albumin is on record as above 99%. Further, the CL/F in [1] worked out at 1.6 mL/min/kg. Also, the Ki in data set [2] was determined as 4 nM; in data set [3] it was 1290 nM. The compound also gave a bioavailability in data set [4] of 67%. This compound also had a half-life in [5] of 180 min.

Regarding `CC(=O)OCOC(=O)c1cc(-c2ccc(C3CCNCC3)cc2)c2ccc(-c3ccc(C(F)(F)F)cc3)cc2c1`, the Stability entry in data set [6] was “Unstable”.

As for `CC(OCC(=O)C(C)C)OC(=O)c1cc(-c2ccc(C3CCNCC3)cc2)c2ccc(-c3ccc(C(F)(F)F)cc3)cc2c1` (stereo not drawn), the Stability result in data set [6] is recorded as “Unstable”.

Regarding `CN(C)CCOC(=O)c1cc(-c2ccc(C3CCNCC3)cc2)c2ccc(-c3ccc(C(F)(F)F)cc3)cc2c1`, the Stability result in [6] is “Unstable”.

Turning to `CN(C)C(=O)COC(=O)c1cc(-c2ccc(C3CCNCC3)cc2)c2ccc(-c3ccc(C(F)(F)F)cc3)cc2c1`, the Stability result in data set [6] is “Unstable”. In data set [7], this compound registered a bioavailability of 67%. In addition, the AUC with Mus musculus worked out at 54 µM·h. Further, in [8], the concentration at 24 h was determined as 2280 nM.

In the case of `O=C(O)c1cc(-c2ccc(C3CCNCC3)cc2)c2ccc(-c3ccc(C(F)(F)F)cc3)cc2c1` [PPTN], the bioavailability in data set [7] is 5%. The compound further registered an AUC at 24 h in data set [9] of 23 µM·h. Also, the results for the Ki in [2] and in [3] were 1.9 nM and 35 nM, respectively. The same compound came in with a concentration at 24 h in data set [8] of 680 nM.
